Activity calls are given as the source filed them. The calls are words filed in the database; no cut-off is given here.

The test system of test [1] is A549. The test can be described thus: Cytotoxicity against human A549 cells assessed as formation of shortened aggregates of mirotube bundles at 5 uM by immuno-fluorescent microscopy. The class given is functional, cell-based. In a few lines: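 A549 cells were treated with compound at the concentration given in the line, then fixed with polyformaldehyde. Microtubules were stained with primary mouse anti-α-tubulin and a secondary Alexa 488-labelled rabbit anti-mouse antibody. Cells were examined by immunofluorescence microscopy for microtubule bundles and shortened aggregates.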

Test [2] concerns A549. Nature of the test: Cytotoxicity against human A549 cells. Format: functional, cell-based.
Test [3] is filed under the species Bos taurus. Nature of the test: Induction of bovine tubulin aggregation by electron microscopy using uranyl acetate staining. In a few lines:
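Tubulin purified from bovine brain was incubated with compound. Samples were negatively stained with uranyl acetate and examined by electron microscopy for aggregates.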

The species named for test [4] is Bos taurus. Nature of the test: Induction of bovine tubulin aggregation by SDS-PAGE. The procedure, abridged:
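Sedimentation assay using tubulin purified from bovine brain, incubated with compound. Pellets were resolved by SDS–PAGE. Pelleted tubulin was expressed relative to the amount pelleted after incubation with taxol, set as 100%. DMSO served as the negative control.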

For test [5], the species on record is Bos taurus. The test can be described thus: Induction of bovine tubulin polymerization relative to taxol. Also on record: concentration or dose not given beside the values.

In general, IC50 refers to the concentration that gives 50% inhibition. `COc1cc2c(c(OC)c1OC)-c1ccc(OC)c(=O)cc1[C@@H](NC(=O)CCCCCC(=O)OC1C3CC4CC1CC(OC(=O)[C@H](O)[C@@H](NC(=O)OC(C)(C)C)c1ccccc1)(C4)C3)CC2` (mixture of isomers): the outcome in the test with A549 [1] was Active. The IC50 in the test on A549 [2] is 0.0006 µM.
In the case of `O=C(N[C@@H](c1ccccc1)[C@@H](O)C(=O)OC12CC3CC(CC(C3)C1)C2)c1ccccc1`, the outcome in the test listed under Bos taurus [3] and in the test filed under Bos taurus [4] was Active. This compound displayed an IC50 in the test with A549 [2] of 5.6 µM. The Activity in the test filed under Bos taurus [5] turned out to be 57.1%.
As to `CC(C)(C)OC(=O)N[C@@H](c1ccccc1)[C@@H](O)C(=O)OC12CC3CC(C1)CC(C(=O)OC1COC1)(C3)C2`, the result in the test listed under Bos taurus [3] and in the test filed under Bos taurus [4] was Active. In the test on A549 [2], this compound returned a half-maximal inhibitory concentration (IC50) of 2.5 µM. The same compound came in with an Activity in the test filed under Bos taurus [5] of 27.1%.
For `O=C(CCNC(=O)c1ccccc1)OC12CC3CC(CC(C3)C1)C2`, in the test listed under Bos taurus [4], the result was Active. In addition, the Activity in the test listed under Bos taurus [5] amounted to 32.9%.
`CC(=O)O[C@H]1C(=O)[C@@]2(C)[C@H]([C@H](OC(=O)c3ccccc3)[C@]3(O)C[C@H](OC(=O)[C@H](O)[C@@H](NC(=O)c4ccccc4)c4ccccc4)C(C)=C1C3(C)C)[C@]1(OC(C)=O)CO[C@@H]1C[C@@H]2O` [PACLITAXEL] showed an IC50 with A549 [2] of 0.002 µM.
For the compound `O=C(N[C@@H](c1ccccc1)[C@@H](O)C(=O)OC12CC3CC(C1)C(OC(=O)c1ccccc1)C(C3)C2)c1ccccc1` (mixture of isomers), the outcome in the test listed under Bos taurus [3] and in the test listed under Bos taurus [4] was Active. Besides, half-maximal inhibition in the test on A549 [2] (IC50) was put at 9.5 µM. This compound also came in with an Activity in the test filed under Bos taurus [5] of 32.3%.
`CC(C)(C)OC(=O)N[C@@H](c1ccccc1)[C@@H](O)C(=O)O[C@H]1C[C@H]2C[C@@H](C1)C[C@@H](C(=O)OC1COC1)C2` gave a half-inhibitory concentration (IC50) in the test with A549 [2] of 3.8 µM. In addition, the outcome in the test filed under Bos taurus [4] was Active. The compound also came in with an Activity in the test filed under Bos taurus [5] of 25.3%.

For the origin of these results see ChEMBL document CHEMBL1158186, “Design, synthesis, and bioactivity of putative tubulin ligands with adamantane core” (Bioorg Med Chem Lett, 2008).
